# Measured values collected from several papers.
# Lines come from different studies, so protocols differ.
# Target: STE20-like serine/threonine-protein kinase (SLK, Homo sapiens, UniProt Q9H2G2)
SMILES,observed,mode,technique,cells,tested at,quantity,value
CC(=O)C1=C(C)N(c2cccc(C(F)(F)F)c2)C(=O)N[C@@H]1c1ccc(C#N)nc1,cell-free assay,,competition with immobilised ligand,,1 µM,remaining binding,98.4%
CC(C)(C)c1nc2c(s1)c1nc(N)ncc1c1ccc(NS(=O)(=O)c3c(F)cccc3F)c(F)c12,enzyme activity,inhibitor,radiometric,,1 µM,remaining activity,95%
CS(=O)(=O)CCNCc1ccc(-c2ccc3ncnc(Nc4ccc(OCc5cccc(F)c5)c(Cl)c4)c3c2)o1,cell-free assay,,,,0.5 µM,remaining signal,85.1%
CCN1CCN(Cc2ccc(NC(=O)c3ccc(C)c(Oc4ccnc5[nH]ccc45)c3)cc2C(F)(F)F)CC1,target engagement in cells,inhibitor,chemoproteomics,Huh-7,10 µM,inhibition,-24.5%
CN1CC(Oc2cnc(C#N)cc2-c2ccn3nc(NC(=O)C4CC4)cc3c2)C1,enzyme activity,inhibitor,,,1 µM,inhibition,7%
CCN(CC)CCNC(=O)c1c(C)[nH]c(/C=C2\C(=O)Nc3ccc(F)cc32)c1C,cell-free assay,,,,0.5 µM,remaining signal,63.8%
CC1(C)NC(=O)c2[nH]c3c(Cl)c(Cl)ccc3c2C1C#N (stereo not shown),thermal stability,,DSF,,10 µM,ΔTm,-0.5 °C
O=C1CCc2cc(Nc3cc(OC4CCOCC4)c([N+](=O)[O-])cc3Cl)ccc2N1,cell-free assay,,competition with immobilised ligand,,1 µM,remaining binding,100%
Cn1c2c(Cl)c(Cl)ccc2c2cn[nH]c(=O)c21,thermal stability,,DSF,,10 µM,ΔTm,0.4 °C
O=C1Nc2ccc(Cl)cc2C1=Cc1cc(Cl)c(O)c(Cl)c1,cell-free assay,,,,0.5 µM,remaining signal,95.3%
Cn1c2c(Cl)c(Cl)ccc2c2cc[nH]c(=O)c21,thermal stability,,DSF,,10 µM,ΔTm,0.2 °C
O=C1NC(=O)c2cc(Nc3ccc(F)cc3)c(Nc3ccc(F)cc3)cc21,cell-free assay,,,,0.5 µM,remaining signal,65.5%
CCOc1cc(-c2nncn2C)ccc1Nc1ncc2cc(C)nc(NCC(C)(C)C)c2n1,cell-free assay,,TR-FRET,,1 µM,inhibition,≤ 15%
Cn1nc(C(=O)NCc2ccc(C(=O)O)cc2)cc1-c1ccc2[nH]ccc2c1,cell-free assay,,competition with immobilised ligand,,0.1 µM,remaining binding,65%
CNC(=O)c1cc(Oc2ccc(NC(=O)Nc3ccc(Cl)c(C(F)(F)F)c3)cc2)ccn1,cell-free assay,,,,0.5 µM,remaining signal,96.8%
COc1cc(-c2cc(-c3ccc(N4CCNCC4)cc3)cnc2C)cc(OC)c1OC,enzyme activity,inhibitor,,,0.1 µM,inhibition,12%
O=C(O)c1cc(-c2ccc(C3CCNCC3)cc2)c2ccc(-c3ccc(C(F)(F)F)cc3)cc2c1,cell-free assay,,competition with immobilised ligand,,1 µM,remaining binding,100%
COc1cc2nccc(Oc3ccc(NC(=O)Nc4ccc(F)cc4F)c(F)c3)c2cc1OC,thermal stability,,DSF,,10 µM,ΔTm,5 to 10 °C
COc1cc(Cl)c(C(=O)N[C@@H](CN[C@H]2CC[C@@H](N)CC2)Cc2ccc(C#N)cc2)cc1-c1ccc(CN[C@H](C)c2ccc(C)cc2)o1,enzyme activity,inhibitor,,,1 µM,remaining activity,95%
CN1CCN(c2cnc3c(C4CCN(C(=O)c5ccc(OC(F)(F)F)cc5N)CC4)ncnc3c2)CC1,cell-free assay,,competition with immobilised ligand,,1 µM,remaining binding,96%
Cn1c2c(c3ccc(Cl)c(Cl)c31)C(C#N)C1(CCOCC1)NC2=O (stereo not shown),thermal stability,,DSF,,10 µM,ΔTm,-0.4 °C
Nc1cnc(N2CCc3cc(S(=O)(=O)Nc4c(F)cc(Cl)cc4F)cc(N4CCCC4=O)c32)nc1,cell-free assay,,competition with immobilised ligand,,1 µM,remaining binding,100%
Cc1sc(C(=O)NC2COC2)cc1-n1cc(NC(=O)Nc2c(F)cccc2Cl)cn1,enzyme activity,inhibitor,,,10 µM,remaining activity,99.7%
CC1=C(C#N)C(c2ccc3c(c2)c(NC(=O)c2ccccc2C)nn3C)C(C#N)=C(C)N1,cell-free assay,,competition with immobilised ligand,,1 µM,remaining binding,88%
O=C(Nc1cnn(-c2csc(C(=O)NC3COC3)c2)c1)Nc1ccccc1Cl,enzyme activity,inhibitor,,,5 µM,remaining activity,89.7%
